This is one part of a sample in which hits are shown more often than they occur.
T cruzi growth-1 = T. cruzi intracellular proliferation inhibitors, primary screen, cell-based, beta-gal Tulahuen parasites, NIH3T3 host, luminescence | T. cruzi beta-gal in NIH3T3, GalScreen luminescence, 90 h | hit rate 5.9% among 77,000 | AID 624255, 2012 | inhibition, % at 8.34 µM;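 active = mean inhibition above about 93%, with at least 55% of replicates each passing it, limit read from the data, passing the limit was not always enough; inconclusive = only one of those two conditions holds; inactive = neither condition holds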
IDH1 mut inh = inhibitors of IDH1 R132H reductase, primary screen, biochemical, plate reader, single point; Isocitrate dehydrogenase [NADP] cytoplasmic (Homo sapiens), O75874; inhibition, % at 10 µM; AID 624101, 2012; diaphorase/resazurin fluorescence, 60 min; hit rate 0.18% among 70,000; in the data active = inhibition above about 34%; inconclusive = no clear call, values can overlap the other calls; inactive = below about 11%
KDM4C inh = inhibitors of GASC-1 (KDM4C) histone demethylase, primary screen, biochemical, single concentration HTS; hit rate 0.15% among 96,000; GST-KDM4C 2-372, H3K9me3 peptide, LANCE TR-FRET; inhibition, % at 12.5 µM; AID 720574, 2013; Lysine-specific demethylase 4C (Homo sapiens), Q9H3R0;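 active = mean replicate inhibition above about 25%, with at least 55% of replicates also reaching it, limit read from the data, passing the limit was not always enough; inconclusive = only one of those two conditions met; inactive = neither condition met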
Target sequence (Q9H3R0 2-372 limits assumed): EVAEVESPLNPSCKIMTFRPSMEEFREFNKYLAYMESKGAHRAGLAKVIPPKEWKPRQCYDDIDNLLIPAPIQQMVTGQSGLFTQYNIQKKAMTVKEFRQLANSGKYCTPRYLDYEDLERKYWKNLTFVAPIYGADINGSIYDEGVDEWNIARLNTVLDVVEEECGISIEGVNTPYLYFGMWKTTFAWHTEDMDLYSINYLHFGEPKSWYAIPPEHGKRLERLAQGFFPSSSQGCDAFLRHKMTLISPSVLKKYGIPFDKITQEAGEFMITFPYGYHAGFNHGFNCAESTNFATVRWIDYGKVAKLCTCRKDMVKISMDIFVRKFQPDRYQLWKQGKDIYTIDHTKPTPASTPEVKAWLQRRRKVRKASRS
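Test system – GST-tagged GASC-1 (JMJD2C) catalytic fragment, aa 2-372 · Medium – HEPES buffer, pH 7.5, plus ascorbate · Reagent – H3K9me3 peptide with Fe(II)/2OG · Compound – one test concentration per compound · Timing – 30 min reaction, 60 min detection, RT · Technique – TR-FRET with Eu antibody and ULight streptavidin, EDTA stop · Read-out basis – inhibition from TR-FRET ratio decrease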
T cruzi growth-2 = T. cruzi intracellular proliferation inhibitors, confirmation, cell-based, NIH3T3 host, beta-gal parasite, luminescence, cherry-pick | shares compounds with T cruzi growth-1 | T. cruzi beta-gal in NIH3T3, GalScreen luminescence, 90 h | inhibition, % at 8.35 µM | hit rate 72% among 5,600;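 active = mean replicate inhibition above about 95% and at least 55% of replicates individually reaching it, limit read from the data; inconclusive = only one of the two criteria is met; inactive = neither criterion is met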
T cruzi growth-3 = inhibitors of intracellular T. cruzi replication, confirmation, NIH3T3 host cells, beta-gal parasites, cherry-pick, set 2. shares compounds with T cruzi growth-1. T. cruzi beta-gal in NIH3T3, GalScreen luminescence, 90 h. inhibition, % at 2.09 µM. hit rate 21% among 5,600. AID 651740, 2012;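 active = mean inhibition above about 95%, with at least 55% of replicates also reaching it, limit read from the data; inconclusive = meets just one of the two conditions; inactive = meets neither condition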
3T3 cytotox = cytotoxicity in mouse NIH/3T3 fibroblasts, confirmation, cytotoxicity control for T. cruzi proliferation inhibitor project, cell-based, cherry-pick, single point; shares compounds with T cruzi growth-1; NIH/3T3 viability, CellTiter-Glo ATP luminescence, 90 h; cytotoxicity (signal decrease), % at 8.35 µM; hit rate 14% among 5,600;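 active = mean signal decrease across replicates above about 35% based on untreated-well scatter, with enough replicates individually passing, limit read from the data; inconclusive = no rule stated though some were filed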
3T3 cytotox 2 = NIH/3T3 fibroblast cytotoxicity, confirmation, cytotoxicity control, cell-based, cherry-pick, single point, set 2; shares compounds with T cruzi growth-1; NIH/3T3 viability, CellTiter-Glo ATP luminescence, 90 h; inhibition, % at 24.9 µM; hit rate 56% among 5,600;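 active = mean loss of cell viability signal at or above a set limit, and enough replicates individually reaching it; inconclusive = meets only the mean limit or only the replicate share; inactive = meets neither condition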
Hits are given with their value; ! = not active in a repeat.

C[C@@H](O)C#Cc1ccc([C@H]2[C@H](CO)N3CCCCN(S(=O)(=O)c4ccccc4)C[C@@H]23)cc1 was read as T cruzi growth-1 105, KDM4C inh inactive, T cruzi growth-2 inactive, T cruzi growth-3 inactive, 3T3 cytotox inactive and 3T3 cytotox 2 inactive.
Screening COc1ccc(S(=O)(=O)N(C)C[C@@H]2Oc3cc(C#CC4CCCC4)ccc3S(=O)(=O)N([C@H](C)CO)C[C@H]2C)cc1 returned T cruzi growth-1 inactive, IDH1 mut inh inactive and KDM4C inh inactive.
For C[C@@H]1CCCCO[C@@H](CN(C)Cc2ccc(Cl)c(Cl)c2)[C@@H](C)CN([C@H](C)CO)C(=O)c2cc(NC(=O)Nc3cccc4ccccc34)ccc2O1 the results were T cruzi growth-1 120, IDH1 mut inh inactive, KDM4C inh inactive, T cruzi growth-2 103, T cruzi growth-3 inactive, 3T3 cytotox inactive and 3T3 cytotox 2 inactive.
Screening CN(C)CC#Cc1ccc([C@@H]2[C@H]3CN(C(=O)CN(C)C)CCCCN3[C@H]2CO)cc1 returned T cruzi growth-1 inactive and KDM4C inh inactive.
For COc1ccc(NC(=O)NCc2cc(C)n(C)n2)cc1OC the results were IDH1 mut inh inactive.
Screening OC[C@H]1[C@@H](c2ccc(-c3ccccc3F)cc2)[C@H]2CN(Cc3cccnc3)CCCCN21 returned T cruzi growth-1 inactive and KDM4C inh inactive.
For OC[C@H]1[C@H](c2ccc(Br)cc2)[C@@H]2CN(Cc3ccccn3)CCCCN12 the results were T cruzi growth-1 109, KDM4C inh inactive, T cruzi growth-2 inconclusive, T cruzi growth-3 inactive, 3T3 cytotox inactive and 3T3 cytotox 2 inactive.
For C[C@@H]1CN([C@H](C)CO)S(=O)(=O)c2ccc(C#Cc3ccccc3)cc2O[C@H]1CN(C)C(=O)CN(C)C the results were T cruzi growth-1 inactive, IDH1 mut inh inactive and KDM4C inh inactive.
Cc1cccc(N2C(=O)CC(SCC(=O)Nc3ccccc3)C2=O)c1 (stereo unspecified) was read as IDH1 mut inh inactive.
For CNC[C@H]1OCCCC[C@H](C)Oc2ccc(NC(=O)CCCN(C)C)cc2C(=O)N([C@H](C)CO)C[C@@H]1C the results were T cruzi growth-1 100.5!, IDH1 mut inh inactive, KDM4C inh inactive, T cruzi growth-2 inactive, T cruzi growth-3 inactive, 3T3 cytotox inactive and 3T3 cytotox 2 inactive.
`C[C@@H]1CN([C@H](C)CO)C(=O)c2cc(NC(=O)Nc3ccc(C(F)(F)F)cc3)ccc2O[C@@H](C)CCCCO[C@@H]1CN(C)Cc1ccccc1` gave T cruzi growth-1 inactive, IDH1 mut inh inactive and KDM4C inh inactive.
`CC(C)C[C@H](NC(=O)[C@@H](O)[C@H](N)Cc1ccccc1)C(=O)O` gave IDH1 mut inh inactive.
Screening CC1=CC(C)(C)Nc2ccc(OC(=O)CN3C(=O)c4cccc([N+](=O)[O-])c4C3=O)cc21 returned IDH1 mut inh inactive.
Screening COc1ccc(S(=O)(=O)N(C)C[C@@H]2Oc3cc(C#CC4CCCCC4)ccc3S(=O)(=O)N([C@@H](C)CO)C[C@H]2C)cc1 returned T cruzi growth-1 inactive and KDM4C inh inactive.
`C[C@@H]1CN([C@@H](C)CO)C(=O)c2cc(NS(=O)(=O)c3ccc(Cl)cc3)ccc2O[C@H]1CN(C)Cc1ccc(-c2ccccc2)cc1` gave T cruzi growth-1 109.4, KDM4C inh inactive, T cruzi growth-2 105.6, T cruzi growth-3 inactive, 3T3 cytotox inactive and 3T3 cytotox 2 104.2.
Screening C[C@H](CO)N1C[C@H](C)[C@@H](CN(C)Cc2ccc3c(c2)OCO3)Oc2c(NC(=O)c3cnccn3)cccc2C1=O returned T cruzi growth-1 inactive and KDM4C inh inactive.
For COc1ccccc1CC(=O)Nc1ccc(-c2nnc(-c3ccccc3)o2)cc1 the results were IDH1 mut inh inactive.
`COc1ccc(S(=O)(=O)N(C)C[C@H]2Oc3cc(C4=CCCC4)ccc3S(=O)(=O)N([C@H](C)CO)C[C@H]2C)cc1` gave T cruzi growth-1 122, IDH1 mut inh inactive, KDM4C inh inactive, T cruzi growth-2 103, T cruzi growth-3 inactive, 3T3 cytotox inactive and 3T3 cytotox 2 57.
C[C@H]1CN([C@@H](C)CO)S(=O)(=O)c2ccc(C#CC(C)(C)O)cc2O[C@H]1CN(C)Cc1ccc(-c2ccccc2)cc1 was read as T cruzi growth-1 124.3, KDM4C inh inactive, T cruzi growth-2 95.9, T cruzi growth-3 113.4, 3T3 cytotox 114.4 and 3T3 cytotox 2 105.4.
Screening O=C(CC1CC1)Nc1ccc2c(c1)[C@@H]1C[C@@H](CC(=O)N3CCCCC3)O[C@@H](CO)[C@@H]1O2 returned T cruzi growth-1 104.3, IDH1 mut inh inactive, KDM4C inh inactive, T cruzi growth-2 inactive, T cruzi growth-3 inactive, 3T3 cytotox inactive and 3T3 cytotox 2 inactive.
Screening CC(C)NC(=O)N1[C@@H](C#N)[C@@H](c2ccc(C#CC3CCCC3)cc2)[C@@H]1CO returned T cruzi growth-1 105.3, KDM4C inh inactive, T cruzi growth-2 101.4, T cruzi growth-3 inactive, 3T3 cytotox inactive and 3T3 cytotox 2 27.2.
Screening CC(=O)c1ccc(NC(=O)CSc2nnc(N)n2-c2ccccc2)cc1 returned IDH1 mut inh inactive.
Screening C[C@@H]1CCCCO[C@H](CN(C)C(=O)NC2CCCCC2)[C@H](C)CN([C@H](C)CO)C(=O)c2cc(NC(=O)Nc3cccc4ccccc34)ccc2O1 returned T cruzi growth-1 inactive, IDH1 mut inh inactive and KDM4C inh inactive.
Screening O=C(C1CCCC1)N1C[C@@H]2[C@H](c3ccccc31)[C@H](CO)N2C(=O)c1ccccc1F returned T cruzi growth-1 inactive and KDM4C inh inactive.
`CC(C(=O)Nc1cccnc1)N(c1ccc(Cl)cc1)S(C)(=O)=O` (stereo unspecified) gave IDH1 mut inh inactive.
Screening C[C@@H]1CCCCO[C@H](CN(C)C(=O)Nc2ccc3c(c2)OCO3)[C@H](C)CN([C@H](C)CO)C(=O)c2cc(NC(=O)Nc3ccccc3)ccc2O1 returned T cruzi growth-1 107.9, IDH1 mut inh inactive, KDM4C inh inactive, T cruzi growth-2 110.5, T cruzi growth-3 inactive, 3T3 cytotox inactive and 3T3 cytotox 2 inactive.
Screening CCCNC(=O)N1CC2(C1)CN(C(=O)c1ccncc1)[C@@H](CO)c1[nH]c3cc(OC)ccc3c12 returned KDM4C inh inactive.
Screening O=C(O)[C@H]1[C@H](CO)[C@H]2Cn3c(ccc(/C=C/c4ccccc4)c3=O)[C@H]2N1C(=O)c1cnccn1 returned T cruzi growth-1 inactive and KDM4C inh inactive.

Compound activity from PubChem BioAssay.
